In brackets after ≈: the same amount, converted by molar mass.
What was measured:
[1] = WHO-TDR: Cytotoxicity; format: toxicity, cell-based; details: human, MRC5 cells
Onchocerca lienalis = test: WHO-TDR: Onchocerciasis; format: functional; set-up: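 at 12.5 µM on microfilariae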
Method in brief: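 Following previously published standard procedures, with reference drugs as positive controls, a diverse Life Chemicals library was tested on whole Onchocerca ochengi or Onchocerca lienalis microfilariae. The library held 10,000 compounds filtered for drug-likeness and reactive groups. Activity is recorded both as percent inhibition and as IC50.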

Leishmania infantum = test: WHO-TDR: Leishmaniasis; format: functional, organism-based, Mus musculus; details: Macrophage
Method in brief: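 Following previously published standard procedures, a whole-organism screen was run on Leishmania infantum MHOM/MA(BE)/67 amastigotes within murine peritoneal macrophages, with a reference drug as positive control. The 10,000 compounds tested formed a diverse Life Chemicals library filtered for drug-likeness and reactive groups. Potency against the parasite is reported as IC50.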

Plasmodium falciparum K1 = test: WHO-TDR: Malaria; format: functional, organism-based, Homo sapiens; details: Erythrocyte
Method in brief: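 Following previously published standard procedures, with a reference drug serving as positive control, compounds were tested on the Plasmodium falciparum K1 strain inside human red blood cells. The 10,000-compound diverse set came from Life Chemicals after filtering for drug-likeness and reactive groups. Potency against the parasite appears as IC50.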

[2] = system: Trypanosoma brucei brucei; test: WHO-TDR: Human African Trypanosomiasis (HAT); format: functional, organism-based; details: Squib-427
Method in brief: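 Bloodstream forms of the Trypanosoma brucei Squib 427 strain were tested in a whole-organism screen with a diverse library from Life Chemicals of 10,000 compounds. Before screening, the library was filtered for drug-likeness and for reactive groups. The assay used previously published standard procedures and included reference drugs as positive controls. Potency against the parasite is expressed as IC50.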

Trypanosoma cruzi = test: WHO-TDR: Chagas disease; format: functional, organism-based, Homo sapiens; details: MRC5
Method in brief: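 A diverse library of 10,000 compounds from Life Chemicals, filtered for drug-likeness and reactive groups, was screened against intracellular amastigotes of Trypanosoma cruzi Tulahuen CL2 beta-galactosidase strain. The parasites were grown in MRC-5SV2 human lung fibroblast host cells, and a reference drug served as positive control under previously published standard procedures. Antiparasitic potency is given as IC50.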

Schistosoma mansoni = test: WHO-TDR: Schistosomiasis; format: functional; set-up: concentration or dose not given beside the values
Method in brief: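 Activity appears as percent inhibition and as IC50. The underlying screen tested a diverse library of 10,000 compounds, supplied by Life Chemicals, on whole larval and/or adult worms of the Puerto Rican strain of Schistosoma mansoni.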

| IC50 (Leishmania infantum) [µg/mL] | IC50 (Plasmodium falciparum K1) [µg/mL] | IC50 [2] [µg/mL] | SMILES | IC50 [1] [µg/mL] | % Inhibition (Onchocerca lienalis) [%] | IC50 (Trypanosoma cruzi) [µg/mL] | % Inhibition (Schistosoma mansoni) [%] |
| --- | --- | --- | --- | --- | --- | --- | --- |
| 4.22 (≈ 9.49 µM) | 4.01 (≈ 9.02 µM) | 0.396 (≈ 0.891 µM) | CCOC(=O)c1c(NC(=O)C2COc3ccccc3O2)sc2c1CC(C)(C)NC2(C)C (stereo not drawn) | 5.73 (≈ 12.9 µM) | 0 | 4.1 (≈ 9.22 µM) | 91.7 |
| 7.47 (≈ 15.5 µM) | 1.81 (≈ 3.78 µM) | 5.04 (≈ 10.5 µM) | COc1ccc(S(=O)(=O)NCC(c2cccnc2)N2CCN(Cc3ccccc3)CC2)cc1C (stereo not drawn) | > 14.4 | 0 | 0.835 (≈ 1.74 µM) | 0 |
| > 12.9 | > 12.9 | > 12.9 | CCOC(=O)N1CCc2c(sc(NC(=O)C3COc4ccccc4O3)c2C(N)=O)C1 (stereo not drawn) | > 12.9 | 13.3 | > 12.9 | 66 |
| > 13.8 | 6.66 (≈ 14.5 µM) | > 13.8 | COc1ccccc1N1CCN(C(CNS(=O)(=O)c2cccs2)c2cccnc2)CC1 (stereo not drawn) | > 13.8 | 66.7 | 0.559 (≈ 1.22 µM) | 0 |
| > 14.1 | 2.18 (≈ 4.63 µM) | > 14.1 | O=S(=O)(NCC(c1cccnc1)N1CCN(Cc2ccccc2)CC1)c1ccc(Cl)cc1 (stereo not drawn) | > 14.1 | 0 | 0.633 (≈ 1.34 µM) | 0 |
| > 12.9 | > 12.9 | 0.216 (≈ 0.503 µM) | COC(=O)c1c(NC(=O)c2nc3ccccc3s2)sc2c1CC(C)(C)NC2(C)C | > 12.9 | -1 | > 12.9 | 0 |
| > 9.01 | > 9.01 | 0.152 (≈ 0.506 µM) | O=C(NCCc1csc(-c2ccccc2)n1)C1CCCC1 | > 9.01 | 0 | 0.345 (≈ 1.15 µM) | 0 |
| > 14.8 | 0.78 (≈ 1.58 µM) | 4.8 (≈ 9.71 µM) | COc1ccccc1N1CCN(C(CNS(=O)(=O)c2c(C)cc(C)cc2C)c2cccnc2)CC1 (stereo not drawn) | > 14.8 | 86.7 | 0.929 (≈ 1.88 µM) | 0 |
| > 14.3 | 4.27 (≈ 8.96 µM) | 4.74 (≈ 9.95 µM) | O=S(=O)(NCC(c1cccnc1)N1CCN(c2ccccc2F)CC1)c1cc(F)ccc1F (stereo not drawn) | > 14.3 | 0 | 0.265 (≈ 0.556 µM) | 0 |
| 0.369 (≈ 0.971 µM) | > 11.4 | > 11.4 | O=C(Cc1ccc(Cl)cc1)Nc1cccc(-c2nc3cccnc3s2)c1 | > 11.4 | 66.7 | > 11.4 | 58.3 |
| 0.358 (≈ 0.971 µM) | > 11 | > 11 | NC(=O)c1ccc(NC(=O)c2c[nH]c(=O)n(-c3ccc(F)cc3)c2=O)cc1 | > 11 | 0 | > 11 | 0 |
| > 10.7 | > 10.7 | 0.182 (≈ 0.511 µM) | O=C(Nc1nc(-c2ccccn2)cs1)c1cc(Cl)sc1Cl | 3.89 (≈ 10.9 µM) | 80 | 0.069 (≈ 0.194 µM) |  |
| > 10.5 | > 10.5 | 4.06 (≈ 11.5 µM) | O=C(O)CCCCCN1C(=O)/C(=C\c2ccccc2O)SC1=S | > 10.5 | 6.7 | 0.653 (≈ 1.86 µM) | 0 |
| 0.43 (≈ 0.948 µM) | 1.36 (≈ 3 µM) | 0.377 (≈ 0.831 µM) | CCOC(=O)N1CCc2c(sc(NC(=O)c3ccco3)c2-c2nc3ccccc3s2)C1 | 4.51 (≈ 9.95 µM) | 73.3 | 0.455 (≈ 1 µM) | 58.7 |
| 1.97 (≈ 4.75 µM) | > 12.5 | > 12.5 | O=C(CSc1nc2ccccc2nc1O)Nc1ccccc1C(=O)c1ccccc1 | > 12.5 | 26.7 | > 12.5 | 0 |
| > 10.9 | > 10.9 | > 10.9 | COc1ccc(-c2nnc(NC(=O)c3cccc(C(F)(F)F)c3)o2)cc1 | 10.1 (≈ 27.9 µM) | 0 | 0.844 (≈ 2.32 µM) | 0 |
| 1.95 (≈ 6.46 µM) | 2.68 (≈ 8.87 µM) | 0.633 (≈ 2.09 µM) | CC(C)(C)c1ccc(C(=O)Nc2sccc2C(N)=O)cc1 | 4.3 (≈ 14.2 µM) | 13.3 | 2.41 (≈ 7.98 µM) | 0 |

Source: ChEMBL document CHEMBL2093137, “WHO-TDR NTD Screening”
